Here are results for 36 sequences from the array DNA melting data of Ke et al. (doi:10.1101/2024.01.08.574731).

A short description of data set [1]: melting temperature; fluorescence melt of hairpins on a sequencing array, two-state fit, raised by 9.35 °C to match UV melts. The following applies: sodium 0.088 M. In a few lines: (§1)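 Melting temperature and folding enthalpy were obtained by bootstrapped two-state fitting. Fits used Cy3 fluorescence of library hairpins with annealed Cy3 and quencher oligos on a sequenced MiSeq flow cell, imaged in 50 mM Na-HEPES pH 8.0, 25 mM NaCl in 2.5 °C steps up to 60 °C and normalised to pre-quench Cy3 and control constructs. Four replicates were combined by inverse-variance weighting, and fitted temperatures were raised by 9.35 °C to match UV melts.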

The nature of data set [2]: folding enthalpy; higher = less favourable; fluorescence melt of hairpins on a sequencing array, two-state fit. The following applies: sodium 0.088 M. Put shortly: as §1

In the case of GCTATCGAAAGATTGAGC ((((((....)))..))), the Tm in data set [1] is 32.9 °C. Also, the folding enthalpy in data set [2] is -20.5 kcal/mol.
The matching figures for GCTATCGCGAAAGCGAGC (((..(((....)))))): 39.2 °C and -10.3 kcal/mol.
GCTATCGGAAACGATAAC (.(((((....))))).): in data set [1], the Tm was found to be 34.5 °C. Besides, the folding enthalpy in data set [2] is -17.4 kcal/mol.
As for GCTATCGGAAACGATAGC (((((((....))))))), the Tm in data set [1] is 64.3 °C. In data set [2], the folding enthalpy is -52.4 kcal/mol.
The like results for GCTATGCGAAAGCAAGGC ((..(((....)))..)) were, in that order, 42.5 °C and -18.4 kcal/mol.
The like results for GCTATGCGAAAGCACCGC ((..(((....)))..)) were, in that order, 31.9 °C and -8.22 kcal/mol.
The like results for GCTATGCGAAAGCCAAGC (((..((....))..))) were, in that order, 36.5 °C and -16.7 kcal/mol.
Regarding GCTATGCGAAAGCCTCGC ((.(.((....)).).)), in data set [1], the Tm was 32.2 °C. The folding enthalpy in data set [2] was -11.5 kcal/mol.
As for GCTATGCGAAAGCGTAGC ((((.((....)).)))), the Tm in data set [1] was 65.7 °C. In data set [2], the folding enthalpy was -34.5 kcal/mol.
The matching figures for GCTATGGGAAACCATGGC ((.((((....)))).)): 50.9 °C and -41 kcal/mol.
The matching figures for GCTATGGGAAACTATAGC (((((.(....).))))): 43.7 °C and -33.3 kcal/mol.
The matching figures for GCTATTGGAAACAACAGC (((.(((....))).))): 33.7 °C and -16.9 kcal/mol.
With GCTATTGGAAACAATGGC ((.((((....)))).)), the Tm in data set [1] was determined as 45.7 °C. In addition, in data set [2], the folding enthalpy is -36.1 kcal/mol.
The matching figures for GCTATTTCGAAAGAAAGC (((..(((....)))))): 28.3 °C and -12.5 kcal/mol.
As to GCTCAGCCGAAAGGCAGC (((..(((....)))))), the Tm in data set [1] came to 41.1 °C. Also, the folding enthalpy in data set [2] was -13.1 kcal/mol.
The matching figures for GCTCAGCGAAAGCTCGGC ((..(((....)))..)): 39.5 °C and -14.5 kcal/mol.
The matching figures for GCTCAGGGAAACCTGAAC (.(((((....))))).): 37.7 °C and -17.4 kcal/mol.
The like results for GCTCAGGGAAACCTGGGC ((.((((....)))).)) were, in that order, 54.4 °C and -39.6 kcal/mol.
For GCTCATACGAAAGTAAGC (((..(((....)))))), the Tm in data set [1] turned out to be 28 °C. Moreover, the folding enthalpy in data set [2] is -9.13 kcal/mol.
The matching figures for GCTCATGAAAATGAGC ((((((....)))))): 63.6 °C and -38.5 kcal/mol.
As for GCTCCACGAAAGTGAAGC (((.(((....))).))), the Tm in data set [1] turned out to be 51.2 °C. The folding enthalpy in data set [2] is -30.2 kcal/mol.
The matching figures for GCTCCAGGAAACTGGGGC ((.((((....)))).)): 57.6 °C and -39.6 kcal/mol.
The matching figures for GCTCCCGAAAGGGAAGC ((((((....))).))): 59.3 °C and -31.8 kcal/mol.
The like results for GCTCCCGAAAGGGCCAGC ((((((....)))..))) were, in that order, 34.8 °C and -11.7 kcal/mol.
For GCTCCCGCGAAAGCGAGC (((..(((....)))))), in data set [1], the Tm is 37.5 °C. The folding enthalpy in data set [2] was -10.7 kcal/mol.
On to GCTCCCGGAAACGAGAGC ((((.((....)).)))), for which the Tm in data set [1] worked out at 49.2 °C. Moreover, the folding enthalpy in data set [2] was -36.5 kcal/mol.
For the sequence GCTCCCGGAAACGGAAGC (((.(((....))).))), in data set [1], the Tm was found to be 50 °C. In data set [2], the folding enthalpy was -28.6 kcal/mol.
With GCTCCGCGAAAGCACAGC (((..((....))..))), the Tm in data set [1] was 31.3 °C. The folding enthalpy in data set [2] is -8.71 kcal/mol.
The like results for GCTCCGCGAAAGCCTAGC (((..((....))..))) were, in that order, 34.7 °C and -10.7 kcal/mol.
The matching figures for GCTCCGCGAAAGCGATGC ((..(((....)))..)): 40.8 °C and -13.3 kcal/mol.
The like results for GCTCCGCGAAAGCGCAGC (((.(((....))).))) were, in that order, 45.5 °C and -29.8 kcal/mol.
GCTCCGCGAAAGCGGCGC ((.((((....)))).)): the Tm in data set [1] was 65.1 °C. In addition, the folding enthalpy in data set [2] is -18.6 kcal/mol.
With GCTCCGCGAAAGCTGGGC ((.(.((....)).).)), the Tm in data set [1] is 44.9 °C. In addition, in data set [2], the folding enthalpy was -21.5 kcal/mol.
The like results for GCTCCGCGAAAGCTTAGC (((..((....))..))) were, in that order, 35.1 °C and -14.4 kcal/mol.
For the sequence GCTCCGGGAAACCGGGGC ((.((((....)))).)), the Tm in data set [1] came to 63.8 °C. In addition, in data set [2], the folding enthalpy was -43 kcal/mol.
The like results for GCTCCTCCGAAAGGAAGC (((..(((....)))))) were, in that order, 34.2 °C and -15.9 kcal/mol.
